# Fam108B inh: mouse Fam108B serine hydrolase inhibitors, primary screen, counter-screen for RBBP9 inhibitor project, biochemical, fluorescence polarization; inhibition, % at 9.51 µM; recombinant Fam108B, FP-Rh probe fluorescence polarization; AID 1947, 2009; hit rate 0.33% among 300,000;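 active means inhibition above the screen mean inhibition plus 3 SD, computed separately per campaign, cut at about 18% in these data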;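 further: inhibitors lower polarization as less probe binds the enzyme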
# PAD4 inh: human PAD4 inhibitors, primary screen, biochemical, fluorescence polarization, 1536-well format. recombinant PAD4, RCA probe fluorescence polarization. Protein-arginine deiminase type-4 (Homo sapiens), Q9UM07. AID 485272, 2010. hit rate 0.41% among 330,000. inhibition, % at 6.36 µM;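 active means percent inhibition above a cutoff equal to the mean of all tested compounds plus 3 SD, cut at about 15% in these data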;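 further: 0% = PAD4 with RCA probe and DMSO and 100% = probe without PAD4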
# Target sequence (Q9UM07 whole entry, looked up): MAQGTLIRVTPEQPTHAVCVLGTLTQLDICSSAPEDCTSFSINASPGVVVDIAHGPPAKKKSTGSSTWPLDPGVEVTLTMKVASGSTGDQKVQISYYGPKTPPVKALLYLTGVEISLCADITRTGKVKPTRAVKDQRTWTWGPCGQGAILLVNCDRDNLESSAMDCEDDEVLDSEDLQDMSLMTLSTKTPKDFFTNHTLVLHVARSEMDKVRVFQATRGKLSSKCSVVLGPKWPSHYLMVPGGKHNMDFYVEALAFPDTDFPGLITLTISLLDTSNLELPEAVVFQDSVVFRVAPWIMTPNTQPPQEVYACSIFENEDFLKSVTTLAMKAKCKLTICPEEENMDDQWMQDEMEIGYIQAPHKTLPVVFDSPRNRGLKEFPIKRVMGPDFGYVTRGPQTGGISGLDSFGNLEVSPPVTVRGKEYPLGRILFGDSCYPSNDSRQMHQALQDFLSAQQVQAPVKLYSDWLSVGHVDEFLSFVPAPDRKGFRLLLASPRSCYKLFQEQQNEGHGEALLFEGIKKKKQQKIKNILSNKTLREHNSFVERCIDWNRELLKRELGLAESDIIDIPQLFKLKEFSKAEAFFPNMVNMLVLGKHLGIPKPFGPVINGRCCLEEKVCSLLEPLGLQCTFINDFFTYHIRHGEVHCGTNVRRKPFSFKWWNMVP
# PME-1 primary: PME-1 inhibitors via competitive probe labeling, primary screen, biochemical, fluorescence polarization, FP-Rh probe, HTS; AID 2130, 2009; recombinant PME-1; inhibition, % at 5.9 µM; hit rate 0.53% among 320,000;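 active means inhibition above the campaign mean of all compounds plus 3 SD, cut at about 26% in these data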;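 further: competitive labeling of PME-1 active site by serine hydrolase directed probe; 0% = PME-1 with DMSO and 100% = wells lacking PME-1 enzyme; inhibitors block probe labeling so polarization falls and inhibition rises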
# RBBP9 inh: human RBBP9 inhibitors, primary screen, biochemical, fluorescence polarization, FP-Rh probe, HTS | recombinant RBBP9 | Serine hydrolase RBBP9 (Homo sapiens), O75884 | hit rate 0.2% among 220,000 | inhibition, % at 7.94 µM;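 active means inhibition above the campaign mean of all tested compounds plus 3 SD, cut at about 14% in these data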;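 further: plate controls were DMSO wells with RBBP9 for no effect and wells lacking RBBP9 protein for full effect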
#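 Controls: DMSO-treated enzyme wells and wells lacking RBBP9 | Material: RBBP9 protein | Technique: Fluorescence polarization | Replication: Single well per compound, no replicates | Buffer or medium: Tris-NaCl-Pluronic buffer, pH 8.0 | Timing: 30 min compound preincubation, 45 min probe labeling, 25 °C | Read-out basis: Percent inhibition from mP, scaled between DMSO and no-protein wells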
# LYPLA1 inh: LYPLA1 inhibitors, primary screen, counter-screen for PME1 inhibitor project, biochemical, fluorescence polarization, FP-Rh probe ABPP; Acyl-protein thioesterase 1 (Homo sapiens), O75608; recombinant LYPLA1; inhibition, % at 5.9 µM; hit rate 0.16% among 320,000; AID 2174, 2009;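 active means inhibition above the mean of all tested compounds plus 3 SD, set per campaign, cut at about 14% in these data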;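 further: inhibitors block serine hydrolase probe labeling of LYPLA1 so polarization falls; 0% = enzyme with DMSO and 100% = wells lacking LYPLA1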
# LYPLA2 counter: LYPLA2 inhibitors, primary screen, counter-screen for PME1 inhibitor project, biochemical, fluorescence polarization, FP-Rh probe ABPP; recombinant LYPLA2; inhibition, % at 5.9 µM; hit rate 0.38% among 320,000; Acyl-protein thioesterase 2 (Homo sapiens), O95372;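 active means inhibition above the screen-wide mean plus 3 SD, limit set per campaign, cut at about 26% in these data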;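 further: 0% = LYPLA2 with DMSO and 100% = wells lacking LYPLA2 enzyme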
# PAD4 FP conf: human PAD4 inhibitors, confirmation, biochemical, fluorescence polarization; shares compounds with PAD4 inh; recombinant PAD4, RCA probe fluorescence polarization; inhibition, % at 6.36 µM; hit rate 28% among 1,200; AID 488796, 2010;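 active means mean inhibition across replicates above the hit cutoff set by the earlier primary screen, cut at about 15% in these data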;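 further: inhibitors block active-site labeling by the probe so polarization falls; 0% = PAD4 with probe and DMSO and 100% = probe without PAD4 enzyme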
# An asterisk follows results filed as active; / = no result shown. This is a sample that favours compounds with a hit; in the whole collection about 1.3% have one here.
SMILES,Fam108B inh,PAD4 inh,PME-1 primary,RBBP9 inh,LYPLA1 inh,LYPLA2 counter,PAD4 FP conf
COc1cc(N)c(C(=O)c2nccc3cc(OC)c(OC)cc23)cc1OC,0,0,3,/,0,-2,/
COCc1cc(C)nc(SCC(=O)Nc2ccc3c(c2)n(C)c(=O)n3C)c1C#N,1,197*,-3,/,4,6,2
COc1cccc(N2CCN(C(=O)c3cn(Cc4ccccc4)nc3-c3cccnc3)CC2)c1,/,21*,11,/,12,20,0
O=C(NC1=C(Nc2ccc(Cl)cc2)C(=O)c2ccccc2C1=O)c1ccccc1,-1,-18,-3,-2,-7,-20,/
CN(C)c1ccc(NC(=O)Oc2ccccc2)cc1,1,17*,8,7,0,9,-2
Cc1[nH][nH]c(=O)c1C(c1ccc(-c2ccc(F)cc2)o1)c1c(C)[nH][nH]c1=O,-1,48*,-3,-2,2,-8,-20
COc1cccc(C(c2c(C)[nH]n(-c3ccccc3)c2=O)c2c(C)[nH]n(-c3ccccc3)c2=O)c1OC,3,72*,2,1,1,3,3
COc1cccc(-c2nc(Oc3cccc(C)c3C)c3ccccc3n2)c1O,1,7,1,-2,0,1,/
NS(=O)(=O)c1cnccc1Nc1cccc(F)c1,1,-4,1,/,0,2,/
COC(=O)c1c(NC(=O)CSc2nc3nc(C)cc(C)n3n2)sc(C)c1C,-1,-6,0,-11,2,-1,/
O=c1[nH]c(Sc2ccc([N+](=O)[O-])cc2[N+](=O)[O-])nc2ccccc12,3,44*,-8,/,2,-1,19*
CCN(CC(=O)NCc1cccs1)C(=O)Cc1ccc(Cl)c(Cl)c1,/,-4,/,/,/,/,/
CN(C(=S)NC(=O)C12CC3CC(CC(C3)C1)C2)c1ccc(O)cc1,/,24*,/,/,/,/,1
O=c1cc(-c2cccc([N+](=O)[O-])c2)[nH][nH]1,1,52*,-5,-11,-2,5,-2
Cc1ccc(S(=O)(=O)NCC2CCC(C(=O)NC3CCCCC3)CC2)cc1 (configuration not stated),-2,-2,3,/,1,1,/
CC(=O)Nc1ccc(S(=O)(=O)NCc2ccc3c(c2)cc(C)n3C)cc1,4,16*,6,-6,13,3,7
Clc1ccc(C[n+]2csc3ccccc32)cc1,-2,19*,7,-5,-3,0,34*
COc1cc(OC)cc(C(=O)NCC(=O)OCC(=O)NCc2ccco2)c1,/,-7,/,/,/,/,/
Cc1ccc(C2(C)NC(=O)N(CC(=O)NC(=O)NC(C)(C)C)C2=O)cc1 (configuration not stated),1,16*,-4,/,0,-3,-6
CCN1CCc2c(sc(NC(=S)NC(=O)c3ccc(Cl)cc3)c2C(N)=O)C1,4,-2,3,-4,-2,0,/
COc1ccc(C(C[N+](=O)[O-])c2c(C)[nH]n(-c3ccccc3)c2=O)cc1 (configuration not stated),-2,17*,-2,/,1,5,11
Nc1nc2cc(S(=O)(=O)NC3=NCCCCC3)ccc2s1,5,28*,3,-11,3,-1,25*
CCOc1cc(/C=C2\C(=O)N(CCC#N)N=C2C)ccc1OCC(N)=O,-1,57*,-2,-11,8,3,-6
O=C1CCCC(O)=C1N=Nc1c(Cl)cc(C(F)(F)F)cc1Cl,1,85*,13,-8,9,16,0
Cc1cccc(NC(=S)NNC(=O)c2cc3c(s2)CCC(C)C3)c1C (configuration not stated),-4,4,4,4,-4,-4,/
SMILES,Fam108B inh,PAD4 inh,PME-1 primary,RBBP9 inh,LYPLA1 inh,LYPLA2 counter,PAD4 FP conf
COC(=O)c1ccc(N2CCN(C)CC2)c(NC(=O)c2cccnc2)c1,-5,-1,-1,-6,3,2,/
CC(C)Oc1ccc(/C(O)=C2/C(=O)C(=O)N(CCN(C)C)C2c2cccs2)cc1 (configuration not stated),1,3,5,1,-3,-3,/
Cc1nnnn1CC(=O)Nc1ccccc1[N+](=O)[O-],1,0,8,-6,2,-4,/
CCOc1ccc(C(=O)NC(C(=O)NCC(c2cccs2)N(C)C)C(C)C)cc1 (configuration not stated),/,2,-1,/,1,7,/
Cc1ccc(C2=NN=C(NC(=O)CSc3nnc4c5ccccc5n(C)c4n3)SC2)cc1,-4,23*,-15,-12,-10,-12,37*
CCOc1ccc2nc(N3CCCCCC3)sc2c1,-1,2,-3,-7,-1,3,/
COC(=O)C1C(O)=C(C=Nc2ccc(N)cc2)C(=O)CC1(C)C (configuration not stated),2,47*,0,2,4,5,3
COC(=O)c1cc(C(=O)N2CCN(C(=O)c3ccco3)CC2)cc([N+](=O)[O-])c1,-1,2,4,/,-1,8,/
COCCNC(=O)C(c1ccncc1)N(C(=O)Cn1nnc2ccccc21)c1ccc(OC)cc1 (configuration not stated),2,16*,-5,-1,6,5,19*
O=C(c1ccco1)N1N=C(c2ccco2)CC1c1ccc(Cl)cc1Cl (configuration not stated),/,5,-4,/,-3,-7,/
COc1cccc(C(c2c(C)[nH]n(-c3ccccc3)c2=O)c2c(C)[nH]n(-c3ccccc3)c2=O)c1O,4,64*,-1,/,0,3,-3
CNc1nc(NN)nc(Nc2ccccc2)n1,-1,2,-4,/,-3,-5,/
COc1ccc(NC(=O)Nc2ccc(O)c3ccccc23)cc1,11,23*,14,/,-7,1,-2
O=c1c(Cc2ccccc2)c(O)ccn1Cc1ccc2c(c1)OCO2,1,-2,-4,7,-2,-3,/
C=C(c1ccccc1)c1ccccc1N,4,-5,-6,/,-4,-6,/
Cc1ccc(C2=NN=C(NC(=O)CSc3nc(C)cc(C)n3)SC2)cc1,1,71*,2,-16,-7,-2,68*
Cn1[nH]c(CSc2ccc(Cl)cc2)cc1=O,0,38*,-4,8,-2,2,6
O=C1[C@@H]2Cc3c([nH]c4ccccc34)CN2C(=O)CN1CCO,-1,-1,1,/,2,6,/

# From PubChem
